MEKK3 PB1 HTS = modulators of MEKK3-MEK5 PB1 binding, primary screen, biochemical, wildtype MEKK3, multiplex bead flow cytometry, Alexa488-MEK5 | Mitogen-activated protein kinase kinase kinase 3 (Homo sapiens), Q99759 | bead-based flow cytometry, Alexa488-MEK5 binding to MEKK3; actives lie on both sides; 0 = blocked by unlabeled MEK5, 100 = vehicle | binding response (% of control), % at 10 µM | 290,000 tested, 1.4% active;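 active = binding response more than 3 SD above or below the average of its plate-row segment, actives on both sides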;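 also: Alexa488 bead fluorescence after subtracting the streptavidin-only scavenger bead signal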
UCH37 DUB inh = inhibitors of human UCH37 deubiquitinase, primary screen, biochemical, Ub-AMC cleavage, fluorescence | Ubiquitin carboxyl-terminal hydrolase isozyme L5 (Homo sapiens), Q9Y5K5 | purified proteasome/UCH37 | inhibition, % (concentration not given with the values) | 330,000 tested, 0.33% active;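 active = mean inhibition over replicate wells above about 20%, limit read from the data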
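Material: Human UCH37 enzyme supplied as purified proteasome complex | Schedule: 30 min compound-proteasome preincubation then 25 min substrate reaction, room temperature | Detection: AMC fluorescence from Ub-AMC cleavage, excitation 355 nm, emission 460 nm | Benchmarks: Wells without proteasome as full block, compound-free enzyme plus substrate as uninhibited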
Rce1 inhib = yeast Rce1p protease inhibitors, primary screen, biochemical, fluorescence, cell-free homogeneous; 290,000 tested, 0.27% active; CAAX prenyl protease 2 (Saccharomyces cerevisiae (strain ATCC 204508 / S288c)), Q03530; yeast membranes, quenched prenylated peptide cleavage fluorescence; calls only;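 active = fall in fluorescence gain of 50% or more versus controls, with final raw signal at or below 3038400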
Target sequence (Q03530 whole entry, looked up): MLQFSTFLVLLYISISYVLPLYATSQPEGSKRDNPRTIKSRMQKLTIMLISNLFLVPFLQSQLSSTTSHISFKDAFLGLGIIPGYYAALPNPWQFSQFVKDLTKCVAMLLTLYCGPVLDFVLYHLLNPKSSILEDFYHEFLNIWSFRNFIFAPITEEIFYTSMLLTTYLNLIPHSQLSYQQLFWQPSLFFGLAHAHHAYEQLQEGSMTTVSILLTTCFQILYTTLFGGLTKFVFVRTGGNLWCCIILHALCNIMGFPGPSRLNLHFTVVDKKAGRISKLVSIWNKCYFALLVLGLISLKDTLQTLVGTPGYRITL
MEKK2 WT-MEK5 = modulators of MEK5 binding to wildtype MEKK2, primary screen, biochemical, multiplex bead flow cytometry, Alexa488-MEK5. Mitogen-activated protein kinase kinase kinase 2 (Homo sapiens), Q9Y2U5. Alexa488-MEK5 binding to MEKK2 WT; actives lie on both sides. binding response (% of control), % at 10 µM. 290,000 tested, 1.1% active. AID 1531, 2009; in the data active = binding response below about 67% or above about 130%
T cell modulator = modulators of CD8 T cell-vesicle binding, primary screen, mouse 2C CD8+ T cells, flow cytometry; response (vesicle binding), % at 7 µM; AID 2052, 2009; 330,000 tested, 0.068% active; 2C CD8+ T cell-vesicle binding; active compounds read low;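 active = response, share of CD8 T cells binding vesicles, and their 90th percentile fluorescence all below set limits, cut at about 80% in these data, passing the limit was not always enough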;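 also: values below 100% mean blocked vesicle binding to the CD8+ T cells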
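Also added: QL9-peptide-loaded Drosophila micro-vesicles bearing Ld, ICAM-1 and B7-1; Test system: purified 2C TCR transgenic mouse naive CD8+ T cells; Measured by: cytometric PE anti-B7-1 and Alexa647 anti-CD8 signals after 1% paraformaldehyde fixation; Timing: binding step 1.5 h, 37 °C, antibody labelling 20 min, ice.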
MEKK2 mut-MEK5 = MEK5 binding signal on mutant MEKK2 PB1, primary screen, biochemical, multiplex bead flow cytometry, Alexa488-MEK5; Alexa488-MEK5 binding to MEKK2 mutant; percent response, % at 10 µM; 290,000 tested, 0.35% active; in the data active = percent response above about 24%, passing the limit was not always enough
MEKK2wt confirm = modulators of MEK5 binding to wildtype MEKK2, confirmation, biochemical, single concentration, multiplex bead flow cytometry. Alexa488-MEK5 binding to MEKK2 WT; actives lie on both sides. 5,900 tested, 2.4% active. shares compounds with MEKK3 PB1 HTS. binding response (% of control), % at 10 µM; in the data active = binding response below about 16% or above about 210%; inactive = in between
MEKK2mut-MEK5 = mutant MEKK2 PB1-MEK5 binding signal retest – biochemical, single concentration, multiplex bead flow cytometry, confirmation; shares compounds with MEKK3 PB1 HTS; 5,900 tested, 2% active; AID 1893, 2009; percent response, % at 10 µM; Alexa488-MEK5 binding to MEKK2 mutant; in the data active = percent response mostly above about 71%, no sharp cut-off; inactive = mostly below about 38%;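 also: higher means compound restores mutant binding toward wildtype level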
MEKK3 confirm = MEKK3 wild-type PB1 binding to MEK5, inhibitors, confirmation, biochemical, bead multiplex flow cytometry, single concentration, wildtype; shares compounds with MEKK3 PB1 HTS; Alexa488-MEK5 binding to MEKK3; active compounds read low; binding response (% of control), % at 10 µM; 5,900 tested, 1.8% active; AID 1894, 2009;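 active = binding response below 72% of control, or above a set upper limit, though filed actives all read lower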;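 also: lower values mean stronger disruption of MEK5 binding to MEKK3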
Numbers stand for hits; - = inactive; . = not tested or not shown; [ ] = another dose, or the depositor's remark. Rows were chosen to be rich in hits. Some 2.5% of all compounds tested hit in one or more screens of this group.

SMILES | MEKK3 PB1 HTS | UCH37 DUB inh | Rce1 inhib | MEKK2 WT-MEK5 | T cell modulator | MEKK2 mut-MEK5 | MEKK2wt confirm | MEKK2mut-MEK5 | MEKK3 confirm
O=C1CSC(=Nc2ccccn2)N1C1CCCCC1 | . | - | . | . | . | . | . | . | .
CC(=O)Nc1sc(NN=Cc2ccc(O)cc2)nc1-c1ccc(C)cc1 | . | - | . | . | . | . | . | . | .
C=CCn1c(=O)/c(=C2/Sc3ccccc3N2CC)s/c1=C1/C(=O)NN=C1C | - | . | - | 57[inhibitor] | - | - | - | - | -
CCOc1ccccc1N1CCN(S(=O)(=O)c2ccc(Cl)s2)CC1 | - | - | - | - | - | - | . | . | .
O=C(Oc1ccc(/C=N/NC(=O)c2ccccc2O)cc1)c1ccccc1 | - | . | - | - | - | - | . | . | .
COc1cc2ccc3c(CCN(C)C)cc(OC)c(OC)c3c2cc1OC | - | - | - | - | - | - | . | . | .
Cc1ccc(S(=O)(=O)N2CCN(CC(=O)NN=Cc3cccnc3)CC2)cc1 | . | - | . | . | . | . | . | . | .
COc1ccc(/C=N/NC(=O)CCc2n[nH]c(=O)[nH]c2=O)cc1OC | 129.0 | . | - | - | - | - | - | - | -
COc1ccc(C=NNc2ncc(C(F)(F)F)cc2Cl)cc1OC | . | - | . | . | . | . | . | . | .
O=C(CSc1nc2cc(S(=O)(=O)N3CCOCC3)ccc2o1)Nc1c(F)cccc1F | - | - | - | - | - | - | . | . | .
C=CCn1c(NN=Cc2ccc(O)cc2)nc2ccccc2c1=O | . | - | . | . | . | . | . | . | .
O=C(NS(=O)(=O)Oc1ccc(Cl)cc1)OC[C@@H]1CCCN2CCCC[C@H]12 | 149 | - | - | - | - | - | - | - | -
COC(=O)c1cc(C)sc1NC(=O)C1CC(=O)NN1Cc1ccccc1 (stereo not drawn) | 137.0 | - | - | - | - | - | - | - | -
CCS(=O)(=O)Nc1cccc(C2=NN(S(=O)(=O)c3ccccc3)C(c3cccs3)C2)c1 (stereo not drawn) | 21.0[inhibitor] | - | - | . | - | 106.0 | - | - | -
CCOc1ccc(C(=O)Nc2ccc3nc(N4CCN(CC)CC4)cc(C)c3c2)cc1 | - | - | - | 148.0 | - | - | - | - | -
CN1CCN(S(=O)(=O)c2ccc([N+](=O)[O-])cc2)CC1 | - | - | - | - | - | - | . | . | .
COc1ccc(C2CC(c3ccccc3)=NN2C(=O)c2cccs2)cc1 (stereo not drawn) | - | - | - | - | - | - | . | . | .
CCc1ccc(CNCc2ccc(OCC(O)CN(C)Cc3ccccc3)cc2)nc1 (stereo not drawn) | - | - | - | 170.0 | - | 59.0 | - | - | -
CC1CCCC(C)N1N=Cc1ccc(O)cc1 (stereo not drawn) | . | - | . | . | . | . | . | . | .
O=C(O)COc1ccccc1/C=N/NC(=O)CSc1nc2ccccc2n1Cc1ccc(Cl)cc1 | 50[inhibitor] | . | - | - | - | - | - | - | -
C=C(C)Cn1c(SCC#N)nc2ccccc2c1=O | 82.0[inhibitor] | - | - | - | - | - | - | - | -
Cc1c(CCOC(=O)C23CC4(C)CC(C)(CC(C)(C4)C2)C3)sc[n+]1CC(=O)c1ccccc1 | - | - | - | 158 | - | - | - | - | -
COc1cc(C=Nc2oc(C)c(C)c2C#N)cc(Br)c1O | . | - | . | . | . | . | . | . | .
CS(=O)(=O)N(Cc1ccccc1)c1ccc(C(=O)NCC2CCCO2)cc1 (stereo not drawn) | 123 | - | - | - | - | - | - | - | -
COc1ccc(CNC(=S)Nc2ccc3nc(N4CCOCC4)cc(C)c3c2)cc1 | - | - | - | - | - | - | . | . | .

Compound activity deposited in PubChem BioAssay by several laboratories.
